ChEMBL document CHEMBL1629514, “Synthesis, biological activity, and evaluation of the mode of action of novel antitubercular benzofurobenzopyrans substituted on A ring” (Eur J Med Chem, 2010)
Converted amounts (≈) assume the structure as drawn.

How the values were obtained:
[1] = tested on: Mycobacterium tuberculosis; assay: Antimycobacterial activity against Mycobacterium tuberculosis H37Rv after 6 days by Microdilution Resazurin assay; format: functional; conditions: 144 h
Method in brief: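 M. tuberculosis H37Rv grown in 7H9 with 10% ADC enrichment. Two-fold serial dilutions from 500 to 0.9 µg/mL, using DMSO stocks, in 7H9. Incubated at 37 °C for 6 days, then 0.01% resazurin added and incubated a further 24 h. MIC is the lowest concentration preventing the blue-to-pink colour change. DMSO growth controls and isoniazid (1 µg/mL to 1 ng/mL) were included.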

Vero = assay: Cytotoxicity against african green monkey Vero cells assessed as cell growth after 48 hrs by hemocytometry; format: cell-based; conditions: Chlorocebus sabaeus
Method in brief: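 VERO cells grown in DMEM with 10% v/v FBS plus penicillin/streptomycin, 37 °C, humidified 5% CO2. Log-phase cells seeded in 24-well plates and allowed to attach 3 h. Compounds diluted in DMSO (final ≤0.4% v/v) and tested at 10^-8 to 10^-4 M. Cells counted after 48 h. Two experiments in duplicate; mean used to derive IC50.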

[2] = Selectivity index, ratio of IC50 for african green monkey VERO cells to MIC95 for Mycobacterium tuberculosis H37Rv; format: functional
Method in brief: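 VERO cells grown in DMEM with 10% FBS at 37 °C and 5% CO2. Seeded at 2×10^4 cells/mL and allowed to attach for 3 h. Compounds added at 10^-8 to 10^-4 M (DMSO ≤0.4% v/v) and cells counted by hemocytometer after 48 h. IC50 from means of two experiments in duplicate. SI is VERO IC50 divided by the M. tuberculosis MIC95.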

[3] = tested on: Mycolicibacterium smegmatis; assay: Antimycobacterial activity against Mycobacterium smegmatis mc2155 assessed as inhibition of mycolic acid biosynthesis at 1 to 25 ug/ml after 15 mins; format: functional
Method in brief: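 Cell-free assay on cell wall extracts from bacteria washed in phosphate buffer and disrupted at 0.8 kbar, using 500 µg extract protein. Buffer was 100 mM potassium phosphate pH 7.0 with 3 mM MgCl2, 7 mM KHCO3, 7 mM ATP and 0.7 mM CoASH. Compounds (5% v/v DMSO final) preincubated 15 min at 37 °C, then [1-14C]acetate added for 60 min at 37 °C. Reactions saponified and mycolate profiles run on TLC; % inhibition taken against control. Thiolactomycin was the reference, run at two concentrations.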

[4] = tested on: Mycobacterium tuberculosis; assay: Antimycobacterial activity against Mycobacterium tuberculosis; format: functional
[5] = tested on: Mycolicibacterium smegmatis; assay: Antimycobacterial activity against Mycobacterium smegmatis; format: functional

| Structure (SMILES) | MIC95 [1] [µM] | IC50 (Vero) [µM] | Selectivity Index [2] | inhibition (INH) [3] [%] | MIC95 [4] [µg/mL] | MIC95 [5] [µg/mL] |
| --- | --- | --- | --- | --- | --- | --- |
| CC(=O)c1ccc2oc3ccc4c(c3c2c1)CCC(C)(C)O4 | > 340 |  |  |  |  |  |
| CC1(C)C=Cc2c(ccc3oc4c(Cl)cccc4c23)O1 | 87.5 (≈ 24.9 µg/mL) | 100 | 1.2 |  |  |  |
| CC1(C)C=Cc2c(ccc3oc4cc(Br)ccc4c23)O1 | 37.5 (≈ 12.3 µg/mL) |  | 93.3 |  |  |  |
| CC1(C)C=Cc2c(ccc3oc4ccc(Cl)cc4c23)O1 | 353 (≈ 101 µg/mL) | 290 | 0.8 |  |  |  |
| CC1(C)C=Cc2c(ccc3oc4cccc(Cl)c4c23)O1 | 43.8 (≈ 12.5 µg/mL) | 100 | 2.3 |  |  |  |
| CC1(C)C=Cc2c(ccc3oc4c(O)cccc4c23)O1 | 23.5 (≈ 6.26 µg/mL) | 3.3 | 0.1 |  |  |  |
| CC1(C)C=Cc2c(ccc3oc4cc(O)ccc4c23)O1 | 23.5 (≈ 6.26 µg/mL) | 9.2 | 0.4 |  |  |  |
| CC1(C)C=Cc2c(ccc3oc4ccc(O)cc4c23)O1 | 47 (≈ 12.5 µg/mL) | 5 | 0.1 |  |  |  |
| CC1(C)C=Cc2c(ccc3oc4cccc(O)c4c23)O1 | 95 (≈ 25.3 µg/mL) | 9.1 | 0.1 |  |  |  |
| CC1(C)CCc2c(ccc3oc4ccc(O)cc4c23)O1 | 46.5 (≈ 12.5 µg/mL) | 18 | 0.4 |  |  |  |
| COc1cccc2c1oc1ccc3c(c12)C=CC(C)(C)O3 | 45 (≈ 12.6 µg/mL) | 100 | 2.2 | >60 |  |  |
| COc1ccc2c(c1)oc1ccc3c(c12)C=CC(C)(C)O3 | 89 (≈ 24.9 µg/mL) | 100 | 1.1 | >60 |  |  |
| COc1ccc2oc3ccc4c(c3c2c1)C=CC(C)(C)O4 | 45 (≈ 12.6 µg/mL) | 100 | 2.2 | >60 |  |  |
| COc1cccc2oc3ccc4c(c3c12)C=CC(C)(C)O4 | 45 (≈ 12.6 µg/mL) | 280 | 6.2 | >60 |  |  |
| COc1ccc2oc3cc4c(cc3c2c1)OC(C)(C)C=C4 | 89 (≈ 24.9 µg/mL) |  | 83.2 |  |  |  |
| CC1(C)C=Cc2c(ccc3c2oc2ccc4c(c23)C=CC(C)(C)O4)O1 | > 300 |  |  |  |  |  |
| CC1(C)C=Cc2c(ccc3oc4cc(-c5ccc6c(c5)oc5ccc7c(c56)C=CC(C)(C)O7)ccc4c23)O1 | > 200 |  |  |  |  |  |
| CC1(C)C=Cc2c(ccc3oc4ccncc4c23)O1 |  |  |  |  | 16 (≈ 63.7 µM) | 8 (≈ 31.8 µM) |
| CC(=O)c1ccc2oc3ccc4c(c3c2c1)C=CC(C)(C)O4 | > 1710 |  |  |  |  |  |
| CC1(C)C=Cc2c(ccc3oc4ccccc4c23)O1 | 100 (≈ 25 µg/mL) | 320 | 3.2 |  |  |  |
| COc1cccc2c1C(=O)c1c(O)c3c(c(O)c1C2=O)C[C@@](O)(C(=O)CO)C[C@@H]3O[C@H]1C[C@H](N)[C@H](O)[C@H](C)O1 [DOXORUBICIN] |  | 3.6 |  |  |  |  |
| NNC(=O)c1ccncc1 [ISONIAZID] | 1.8 (≈ 0.247 µg/mL) | > 100 |  |  |  |  |
